Laboratory results from PMC7683378 (Journal of autoimmunity, 2020).

Columns and labels:
[1] = tested on: lymphocytes from immunized SJL-DQ8 mice; test: ELISPOT of IL-2 and IFN-γ secretion by lymphocytes of immunized SJL-DQ8 mice; assay type: cell-based, mouse; details: 5X10^5 lymphocytes, peptides 20 μg/ml, 48 hours
Summary of the method: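 SJL-DQ8 mice (6; 3 female, 3 male) immunised s.c. with 150 μg InsB:9-23 in CFA and boosted in IFA. 5×10^5 spleen/draining-node lymphocytes plated on nitrocellulose wells coated with 4 μg/ml IL-2 or 10 μg/ml anti-IFN-γ capture antibody, 48 h at 37 °C with peptides at 20 μg/ml. Biotinylated detection antibody 2 h, streptavidin-AP 1 h, BCIP/NBT development. Positive response: >20 net SFC/10^6 and P<0.05 (t-test, triplicates).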

[2] = tested on: PBMCs from HLA-DQ8 positive T1D patients; test: Lymphocyte proliferation; assay type: cell-based, human; details: all peptides 20 μg/ml; gated on live T-cells
Summary of the method: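 Fresh Ficoll-isolated PBMCs from patients with at least one DQB*03:02 allele, in RPMI/10% FBS. Stimulated 48 h with InsB:9-23 or scrambled InsB:9-23, with or without RI-D-peptides or scrambled versions, all at 20 μg/ml. Proliferation by CFSE as for mouse lymphocytes, gated on live T-cells. Inhibition = 100 − 100 × (proliferation with/without RI-D-peptide).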

[3] = tested on: PBMCs from HLA-DQ8 positive T1D patients; test: Cytokine production; assay type: cell-based, human; details: all peptides 20 μg/ml, 48 hours, Luminex; 31 new onset DQ8 positive T1D patients
Summary of the method: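 Fresh PBMCs from heparinised blood (Ficoll) of patients genotyped for at least one DQB*03:02 allele, seeded in RPMI/10% FBS. Stimulated 48 h with InsB:9-23 or scrambled InsB:9-23, with or without RI-D-peptides or scrambled versions, all peptides at 20 μg/ml. Supernatant cytokines by Luminex, as for mouse lymphocytes. Long-standing (>10 years) DQ8 T1D patients served as controls.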

[4] = tested on: lymphocytes from immunized SJL-DQ8 mice; test: Ex vivo lymphocyte proliferation; assay type: cell-based, mouse; details: all peptides 20 μg/ml, 5 days, flow cytometry
Summary of the method: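 Spleen/draining-node cells from InsB:9-23-immunised SJL-DQ8 mice, 10^6 cells at 2×10^6/ml in 0.1% BSA/PBS, labelled with 1.5 μM CFSE for 10 min at 37 °C. Quenched with ice-cold RPMI/10% FBS, 5 min on ice, washed three times. Plated at 2×10^5 cells/well with peptides at 20 μg/ml for 5 days. Flow cytometry gated on live singlets; at least triplicates; inhibition = 100 − 100 × (proliferation with/without RI-D-peptide).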

[5] = tested on: 5KC cells (TCR specific for the InsB:9-23–DQ8 complex); test: Cellular antigen presentation assay; assay type: cell-based, mouse; details: BSM cells + 5KC cells incubated with the peptide; IL-2 by Luminex
Summary of the method: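 HLA-DQ8-homozygous BSM B-cells (RPMI, 10% FBS, 37 °C, 5% CO2): 10^6 cells loaded overnight with 200 μg/ml InsB:9-23 (scrambled InsB:9-23 or gliadin as negative peptides), washed twice with PBS, then given RI-D-peptide or scrambled control for 2 h at 37 °C. 5KC mouse T-hybridoma cells with human TCR added 1:1, overnight. Supernatant IL-2 by Luminex; anti-CD3/CD28 beads as positive control; 4–5 independent experiments.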

[6] = tested on: lymphocytes from immunized SJL-DQ8 mice; test: Ex vivo cytokine production; assay type: cell-based, mouse; details: all peptides 20 μg/ml, 48 hours, Luminex; 20 SJL-DQ8 mice
Summary of the method: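 Lymphocytes from spleens and draining nodes of SJL-DQ8 mice (6–8 weeks) immunised s.c. with 150 μg InsB:9-23 in CFA and boosted in IFA. Plated at 2×10^5 cells/well in RPMI/10% FBS with medium, InsB:9-23 with or without RI-D-peptides or scrambled versions, or scrambled InsB:9-23, all at 20 μg/ml. Supernatants taken at 48 h, kept at −80 °C, cytokines by mouse Milliplex Luminex panel.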

[7] = tested on: recombinant HLA-DQ8 protein; test: DELFIA immunoassay: inhibition of binding of other HLA-DQ8-binders; parameters: species or system human; details: biotinylated GAD65 or gliadin peptide with RI-D-peptide
[8] = tested on: recombinant HLA-DQ8 protein; assay type: binding, human; details: serially diluted to 0.5 μM, 48 hours at 37 °C
Summary of the method: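 DELFIA: recombinant HLA-DQ8 (0.012 mg/ml) with 10 μM biotinylated InsB:9-23, plus RI-D-peptide serially diluted to 0.5 μM final, 48 h at 37 °C in 0.1% BSA/PBS with 0.05% Triton. Then bound on nickel-coated plates 2 h at RT, washed, Eu-streptavidin 30 min at RT, washed, enhancement solution ~1 h. Time-resolved fluorescence gave percent inhibition.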

Sequence | IFN-γ ELISPOT response to InsB:9-23 [1] | IL-2 ELISPOT response to InsB:9-23 [1] | Lymphocytes proliferation in PBMCs stimulated with InsB:9-23 (CFSE assay) [2] | IFN-γ production in PBMCs stimulated with InsB:9-23 [3] | IL-2 production in PBMCs stimulated with InsB:9-23 [3] | Lymphocyte proliferation induced by InsB:9-23 (CFSE assay) [4] | Activation of 5KC T-cells (IL-2 secretion) by the peptide itself [5] | IFN-γ production by lymphocytes stimulated with InsB:9-23 [6] | IL-2 production by lymphocytes stimulated with InsB:9-23 [6] | Competition with other HLA-DQ8-binders (GAD65, gliadin) [7] | Dose dependence of inhibition of InsB:9-23 binding to HLA-DQ8 [8]
FFGGREGCVLYLAEVLHSG [RI-EXT] | significantly decreased | significantly decreased | significantly suppressed | significantly suppressed | significantly suppressed | significantly suppressed | did not activate TCR | significantly blocked | significantly blocked | competed only with InsB:9-23 and not with other HLA-DQ8-binders | dose-dependent
GGREGCVLYLAEVGG [RI-CT] | significantly decreased | significantly decreased | significantly suppressed | significantly suppressed | significantly suppressed | significantly suppressed | did not activate TCR | significantly blocked | significantly blocked | competed only with InsB:9-23 and not with other HLA-DQ8-binders | dose-dependent
